# Reference: ChEMBL document CHEMBL1131077, “3,5-Dihydro-4H-2,3-benzodiazepine-4-thiones: a new class of AMPA receptor antagonists” (J Med Chem, 1998)
# Legend:
# [1] = Relative lipophilicity; type: physicochemical; conditions: TLC, acetone/water 2:1 mobile phase
# Procedure, shortened: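 Reversed-phase TLC on plates pre-dried 1 h at 105 °C, developed in acetone/water 2:1 (v/v); 1 µL of 3 mg/mL CHCl3 solution spotted. Rf averaged over five runs with varied spot positions; Rm = log[(1/Rf) − 1].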
# Mus musculus [2] = organism: Mus musculus; test: (§1) Dose which induced 50% of mice to fall from the rotarod; type: functional
# Procedure, shortened: (§2)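 Male Swiss mice (20–26 g, 48–54 days old), groups of 10, pretrained on a 3 cm rotarod at 8 rpm; tested 30 min after ip dosing. Failure meant falling within 2 min. TD50 by Litchfield–Wilcoxon, at least 32 animals.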
# Mus musculus [3] = organism: Mus musculus; test: Anticonvulsant activity against audiogenic seizures in DBA/2 mice (value required to prevent clonic phases of seizures).; type: functional
# Procedure, shortened: (§3)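 DBA/2 mice (8–12 g, 22–25 days old, either sex), groups of 10, given drug or vehicle ip (50% DMSO/50% saline, 0.1 mL/10 g) 30 min before auditory stimulation; latency and incidence of seizure phases scored. ED50 per phase by Litchfield–Wilcoxon, at least 32 animals per value.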
# Mus musculus [4] = organism: Mus musculus; test: Anticonvulsant activity against audiogenic seizures in DBA/2 mice (value required to prevent tonic phases of seizures).; type: functional; procedure, shortened: as §3
# [5] = Therapeutic index (TD50/ED50) from the clonic phase of the audiogenic seizures
# Procedure, shortened: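 Ratio of rotarod TD50 (Swiss mice, 30 min after ip dosing) to ED50 for clonic phase of audiogenic seizures in DBA/2 mice (30 min after ip dosing). Both values from Litchfield–Wilcoxon fits, in µmol/kg.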
# Mus musculus [6] = test: Anticonvulsant activity against clonic seizures induced by icv injection of AMPA in DBA/2 mice; type: functional; conditions: central
# Mus musculus [7] = organism: Mus musculus; test: Anticonvulsant activity against maximal electroshock (MES) seizures in swiss mice; type: functional
# Procedure, shortened: (§4)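 Swiss mice dosed ip (50% DMSO/saline) 45 min before ear-clip electroshock (50 mA, 20 ms pulses, 35 Hz, 400 ms). Protection taken as abolition of tonic hindlimb extension. Four to five doses, 8–10 mice each; ED50 by Litchfield–Wilcoxon.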
# Mus musculus [8] = organism: Mus musculus; test: Anticonvulsant activity against pentylenetetrazole (PTZ)-induced seizures in swiss mice; type: functional
# Procedure, shortened: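 Male Swiss mice (20–26 g, 42–48 days old) dosed ip in 50% DMSO/saline 45 min before PTZ 85 mg/kg sc (CD97); watched 30 min. Protection meant no clonic spasm lasting at least 5 s. ED50 by Litchfield–Wilcoxon.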
# Mus musculus [9] = organism: Mus musculus; test: Anticonvulsant activity against tonic phase of the audiogenic seizures after concomitant with flumazenil at 8.24 umol dose in DBA/2 mice; type: functional
# Procedure, shortened: (§5)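 DBA/2 mice (8–12 g, 22–25 days old, either sex) given test drug ip in 50% DMSO/50% saline together with flumazenil at the stated dose, then auditory stimulation 30 min after dosing; clonic or tonic phase scored in groups of 10. ED50 by Litchfield–Wilcoxon, at least 32 animals per value.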
# Mus musculus [10] = organism: Mus musculus; test: Anticonvulsant activity against tonic phase of the audiogenic seizures after pretreatment with aniracetam in DBA/2 mice; type: functional
# Procedure, shortened: (§6)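 DBA/2 mice (8–12 g, 22–25 days old, either sex) pretreated with aniracetam, then given the benzodiazepine ip in 50% DMSO/50% saline; sound stimulation 30 min after dosing, with clonic or tonic phase scored. ED50 by Litchfield–Wilcoxon (at least 32 animals), compared with benzodiazepine alone.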
# Mus musculus [11] = organism: Mus musculus; test: Anticonvulsant activity against clonic phase of the audiogenic seizures after concomitant with flumazenil at 24.72 umol dose in DBA/2 mice; type: functional; procedure, shortened: as §5
# Mus musculus [12] = organism: Mus musculus; test: Anticonvulsant activity against clonic phase of the audiogenic seizures after concomitant with flumazenil at 8.24 umol dose in DBA/2 mice; type: functional; procedure, shortened: as §5
# Mus musculus [13] = organism: Mus musculus; test: Anticonvulsant activity against clonic phase of the audiogenic seizures after pretreatment with aniracetam in DBA/2 mice; type: functional; procedure, shortened: as §6
# Mus musculus [14] = test: Anticonvulsant activity against tonic seizures induced by icv injection of AMPA in DBA/2 mice; type: functional; conditions: central
# [15] = as §1; type: ADME; conditions: mouse, in vivo; procedure, shortened: as §2
# Mus musculus [16] = organism: Mus musculus; test: Anticonvulsant activity against tonic phase of the audiogenic seizures after concomitant with flumazenil at 24.72 umol dose in DBA/2 mice; type: functional; procedure, shortened: as §5
# Mus musculus [17] = organism: Mus musculus; test: Anticonvulsant activity against maximal electroshock (MES ) seizures in swiss mice; type: functional; procedure, shortened: as §4
Rm [1],Structure (SMILES),TD50 (Mus musculus [2]) [µmol/kg],ED50 (Mus musculus [3]) [µmol/kg],ED50 (Mus musculus [4]) [µmol/kg],selectivity ratio [5],further results
-0.072,COc1cc2c(cc1OC)C(c1ccc(N)cc1)=NN(C)C(=S)C2,130,29.8,20.3,4.35,
-0.63,COc1cc2c(cc1OC)C(c1ccc(N)cc1)=NNC(=O)C2,,,,,ED50 (Mus musculus [13]): 65.4 µmol/kg
0.263,COc1cc2c(cc1OC)C(c1ccc(Br)cc1)=NN(C)C(=O)C2,,,,,
0.575,COc1cc2c(cc1OC)C(c1ccc(Br)cc1)=NN(C)C(=S)C2,,105,60.4,,
-0.308,COc1cc2c(cc1OC)C(c1ccc(N)cc1)=NN=C(S)C2,,6.3,3.3,6.76,ED50 (Mus musculus [6]): 17.1 µmol/kg; ED50 (Mus musculus [17]): 7.75 µmol/kg; ED50 (Mus musculus [8]): 15.4 µmol/kg; ED50 (Mus musculus [9]): 3.24 µmol/kg; ED50 (Mus musculus [10]): 38.5 µmol/kg; ED50 (Mus musculus [11]): 7.1 µmol/kg; ED50 (Mus musculus [12]): 6.9 µmol/kg; ED50 (Mus musculus [13]): 46.1 µmol/kg; ED50 (Mus musculus [14]): 11.9 µmol/kg; TD50 [15]: 42.6 µmol/kg; ED50 (Mus musculus [16]): 3.22 µmol/kg
-0.003,COc1cc2c(cc1OC)C(c1ccccc1)=NN(C)C(=O)C2,154,,,,
0.012,COc1cc2c(cc1OC)C(c1ccc(Cl)cc1)=NNC(=O)C2,240,,,,
-0.421,COc1cc2c(cc1OC)C(c1ccc(N)cc1)=NN(C)C(=O)C2,159,,,,
0.269,COc1cc2c(cc1OC)C(c1ccc(Br)cc1)=NN=C(S)C2,73,52.1,33.3,1.4,
0.11,COc1cc2c(cc1OC)C(c1ccc([N+](=O)[O-])cc1)=NN(C)C(=O)C2,,,,,
0.333,COc1cc2c(cc1OC)C(c1ccc([N+](=O)[O-])cc1)=NN(C)C(=S)C2,,103,81.5,,
0.282,COc1cc2c(cc1OC)C(c1ccccc1)=NN(C)C(=S)C2,97.1,30.6,24.7,3.17,

# More lines, now with the values behind:
Structure (SMILES),Rm [1],TD50 (Mus musculus [2]) [µmol/kg],ED50 (Mus musculus [3]) [µmol/kg],ED50 (Mus musculus [4]) [µmol/kg],selectivity ratio [5],further results
COc1cc2c(cc1OC)C(c1ccc(Cl)cc1)=NN=C(S)C2,0.244,193,82.4,55,3.26,
COc1cc2c(cc1OC)C(c1cccc(N)c1)=NNC(=O)C2,-0.542,51.5,,,,
COc1cc2c(cc1OC)C(c1ccccc1)=NN=C(S)C2,0.014,,19.7,15,5.02,ED50 (Mus musculus [6]): 43.1 µmol/kg; ED50 (Mus musculus [7]): 27.8 µmol/kg; ED50 (Mus musculus [8]): 33.7 µmol/kg; ED50 (Mus musculus [9]): 13.6 µmol/kg; ED50 (Mus musculus [10]): 69.1 µmol/kg; ED50 (Mus musculus [11]): 19.3 µmol/kg; ED50 (Mus musculus [12]): 22.4 µmol/kg; ED50 (Mus musculus [13]): 98 µmol/kg; ED50 (Mus musculus [14]): 31.1 µmol/kg; TD50 [15]: 98.9 µmol/kg; ED50 (Mus musculus [16]): 12.6 µmol/kg
COc1cc2c(cc1OC)C(c1cccc(N)c1)=NN=C(S)C2,-0.259,76.7,18.8,9.1,4.08,
COc1cc2c(cc1OC)C(c1cccc([N+](=O)[O-])c1)=NN=C(S)C2,0.092,,,,,
COc1cc2c(cc1OC)C(c1ccccc1)=NNC(=O)C2,-0.244,,33.9,,,
COc1cc2c(cc1OC)C(c1ccc(Br)cc1)=NNC(=O)C2,0.035,226,,,,
COc1cc2c(cc1OC)C(c1ccc([N+](=O)[O-])cc1)=NN=C(S)C2,0.122,> 150,93.4,69.8,,
CC1=NN=C(c2ccc(N)cc2)c2cc3c(cc2C1)OCO3 [GYKI-52466],-0.308,,,,,
COc1cc2c(cc1OC)C(c1cccc([N+](=O)[O-])c1)=NNC(=O)C2,-0.135,,,,,
COc1cc2c(cc1OC)C(c1ccc([N+](=O)[O-])cc1)=NNC(=O)C2,-0.113,,,,,
